{"source": "paper PMC8521312", "about": "(The EMBO Journal, 2021)", "molecules": {"B1": {"name": "Ncl ΔGAR: HA-Dendra2-nucleolin with a GAR domain deletion (protein)", "chain": "MVKLAKAGKTHGEAKKMAPPPKEVEEDSEDEEMSEDEDDSSGEEEVVIPQKKGKKATTTPAKKVVVSQTKKAAVPTPAKKAAVTPGKKAVATPAKKNITPAKVIPTPGKKGAAQAKALVPTPGKKGAATPAKGAKNGKNAKKEDSDEDEDEEDEDDSDEDEDDEEEDEFEPPIVKGVKPAKAAPAAPASEDEEDDEDEDDEEDDDEEEEDDSEEEVMEITTAKGKKTPAKVVPMKAKSVAEEEDDEEEDEDDEDEDDEEEDDEDDDEEEEEEEPVKAAPGKRKKEMTKQKEAPEAKKQKVEGSEPTTPFNLFIGNLNPNKSVNELKFAISELFAKNDLAVVDVRTGTNRKFGYVDFESAEDLEKALELTGLKVFGNEIKLEKPKGRDSKKVRAARTLLAKNLSFNITEDELKEVFEDAMEIRLVSQDGKSKGIAYIEFKSEADAEKNLEEKQGAEIDGRSVSLYYTGEKGQRQERTGKTSTWSGESKTLVLSNLSYSATKETLEEVFEKATFIKVPQNPHGKPKGYAFIEFASFEDAKEALNSCNKMEIEGRTIRLELQGSNSRSQPSKTLFVKGLSEDTTEETLKESFEGSVRARIVTDRETGSSKGFGFVDFNSEEDAKAAKEAMEDGEIDGNKVTLDWAKPKKPQGKKTKFE", "modifications": "left off: HA, N-terminal, kept | Dendra2, N-terminal, kept"}}, "key": {"AS1411 DNA aptamer": {"system": "AS1411 DNA aptamer", "assay": "ELISA assay for AS1411-binding peptides", "settings": "0.04 μM aptamer, PBS, 1 h, room temperature, n = 3 technical replicates", "outline": "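Streptavidin-coated wells were washed in PBS-T, loaded with 0.025 μM biotinylated peptide for 1 h at room temperature, and blocked with 1% BSA/PBS for 30 min at 37°C. DIG-labelled aptamer or control aptamer was added, then HRP anti-DIG (1/2,000 in 1% BSA-PBS, 30 min, 37°C). TMB substrate was read by absorbance at […]. PBS-T washes were done between steps.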"}, "axonal Inpp5f mRNA": {"system": "axonal Inpp5f mRNA", "assay": "FISH of axonal Inpp5f mRNA in DRG neurons", "assay_type": "cell-based, rat", "settings": "10 µM AS1411 or control aptamer, 48 h, replated 18 h; n = 11–19 cells per sample; P < 0.05"}, "[1]": {"system": "nucleolin-Kif5a motor complex", "settings": "ref Perry et al, 2016, cited from earlier work"}, "[2]": {"system": "nucleolin mRNA and protein", "assay": "Nucleolin knockdown in DRG neurons", "assay_type": "cell-based, rat", "settings": "siRNA targeting 3′UTR of nucleolin mRNA, 50 nM printed for control siRNAs; 96 h", "outline": "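Three hours after plating, neurons were transfected with control siRNA (50 nM as printed) or either of two siRNAs against the nucleolin 3′UTR using a lipid transfection reagent. Cultures were fixed 96 h later for FISH/immunofluorescence. Sister cultures gave mRNA by RT-ddPCR and protein by immunoblot (milk block, HRP secondary 1:10,000, ECL).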"}, "HEK-293 cells": {"system": "HEK-293 cells", "assay": "Hypotonic challenge", "assay_type": "cell-based, human", "settings": "ddH2O, n = 24 cells per sample, p < 0.05, p < 0.01"}, "DRG neurons": {"system": "DRG neurons", "assay": "Hypotonic challenge", "assay_type": "cell-based, mouse", "settings": "ddH2O, 17–24 cells per sample, three biological repeats"}}, "note": "Entries after “also recorded” stand apart in the source; their conditions may differ.", "data": [{"molecule": "GGTGGTGGTGGTTGTGGTGGTGGTGG [AS1411]", "values": [{"measurement": "binding of aptamer to GAR-derived peptides of 22–28 residues", "setting": "AS1411 DNA aptamer", "value": "showed binding"}, {"measurement": "axonal Inpp5f mRNA (FISH)", "setting": "axonal Inpp5f mRNA", "value": "significant reduction in axonal Inpp5f mRNA"}, {"measurement": "axonal growth", "setting": "[1]; AS1411 perturbation of kinesin–nucleolin interactions", "value": "accelerated axonal growth"}, {"measurement": "association of nucleolin with Kif5a motor complex", "setting": "[1]", "value": "reduced; also recorded: perturbs the association of nucleolin with the Kif5a motor complex"}, {"measurement": "nucleolin localization to axons", "setting": "[1]", "value": "perturbs nucleolin localization to axons"}]}, {"molecule": "siRNA 1: GUUGAAUGACAGAGCCUUUUU; siRNA 2: GGACAUUCCAAGACAGUAAUU", "values": [{"measurement": "endogenous nucleolin mRNA and protein", "setting": "[2]", "value": "significantly reduced"}]}, {"molecule": "B1", "values": [{"measurement": "reduction of nucleolar signal on hypotonic challenge, FL vs ΔGAR", "setting": "HEK-293 cells", "value": "Significant differences between full‐length and GAR deletion nucleolin"}, {"measurement": "reduction of nucleolar signal on hypotonic challenge, FL vs ΔGAR", "setting": "DRG neurons", "value": "no difference between full‐length and ΔGAR mutant nucleolin"}]}]}
